Shown are actives, neighbours in structure and some others; about 1.1% of the full set was active somewhere.
CAL PDZ FP-1 = untagged CAL PDZ binding inhibitors, primary screen, biochemical, fluorescence polarization, HTS; purified CAL PDZ, TMR-peptide fluorescence polarization, 1 h; AID 602252, 2012; inhibition, % at 24.9 µM; 300,000 tested, 0.92% active;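 active means mean inhibition of at least 30% with at least half of replicates also reaching 30%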;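 further: 0% = DMSO neutral control and 100% = excess unlabeled competitor peptide PRC23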
LANA DNA inh = inhibitors of KSHV C-LANA binding to DNA, primary screen, biochemical, fluorescence polarization, FAM-LBS DNA, MBP-C-LANA, single point; inhibition, % at 9 µM; 340,000 tested, 0.078% active; Kaposi's sarcoma herpesvirus LANA C-terminal domain (residues 932-1162) DNA binding; AID 504423, 2011;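 active means highest replicate inhibition at or above 60% at 9 µM, even if other replicates fall short; inactive means all replicates below 60% inhibition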;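 further: 0% = neutral control wells and 100% = 4 µM acridine orange control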
Keap1-Nrf2 PPI = Keap1-Nrf2 protein-protein interaction inhibitors, primary screen, biochemical, fluorescence polarization, single point. Kelch-like ECH-associated protein 1 (Homo sapiens), Q14145. Keap1 Kelch-Nrf2 peptide fluorescence polarization, 1536-well. inhibition, % at 9.4 µM. 340,000 tested, 0.15% active; in the data active means inhibition above about 12%;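 further: human Keap1 Kelch domain with fluorescein labeled Nrf2 9mer peptide probe; 0% = neutral control wells and 100% = peptide positive control; higher means more block of Keap1 binding to Nrf2 peptide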
Target sequence (Q14145 whole entry, looked up, the tested form may be a part): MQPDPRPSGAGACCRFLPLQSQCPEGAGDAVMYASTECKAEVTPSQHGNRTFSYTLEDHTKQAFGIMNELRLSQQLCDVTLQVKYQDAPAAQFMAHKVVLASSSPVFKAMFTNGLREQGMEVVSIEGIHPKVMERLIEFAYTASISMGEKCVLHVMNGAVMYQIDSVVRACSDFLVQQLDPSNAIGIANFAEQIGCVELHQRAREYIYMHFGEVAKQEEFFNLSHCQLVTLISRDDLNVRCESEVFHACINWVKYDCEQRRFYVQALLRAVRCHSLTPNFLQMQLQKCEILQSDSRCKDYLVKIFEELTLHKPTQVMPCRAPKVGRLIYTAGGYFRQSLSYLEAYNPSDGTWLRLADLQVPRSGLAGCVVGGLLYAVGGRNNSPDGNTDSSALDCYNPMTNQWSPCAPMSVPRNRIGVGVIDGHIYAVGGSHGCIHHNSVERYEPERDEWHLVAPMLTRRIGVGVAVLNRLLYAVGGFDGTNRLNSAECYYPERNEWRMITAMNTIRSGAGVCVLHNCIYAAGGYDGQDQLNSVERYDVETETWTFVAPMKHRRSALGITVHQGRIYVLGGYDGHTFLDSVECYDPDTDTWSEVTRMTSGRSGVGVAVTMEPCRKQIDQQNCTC
CAL PDZ FP-2 = CAL PDZ peptide-binding inhibitors, primary screen, biochemical, fluorescence polarization, Cer-tagged CAL PDZ, HTS; Golgi-associated PDZ and coiled-coil motif-containing protein (Homo sapiens), Q9HD26; purified CAL PDZ, TMR-peptide fluorescence polarization, 1 h; inhibition, % at 20 µM; 330,000 tested, 0.02% active; AID 504414, 2011;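 active means highest replicate inhibition of at least 40%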;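 further: plate controls were DMSO neutral control wells for no effect and unlabeled competitor peptide control wells for full effect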
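Material: tagged CAL PDZ protein CerCALP, purified; buffer or medium: sodium phosphate/NaCl buffer pH 7.4 with TCEP, IgG, Thesit; also added: fluorescent TMR peptide probe; schedule: 1 h incubation at room temperature before polarization reading; technique: fluorescence polarization from S- and P-plane intensities, G-factor corrected; control set: unlabelled peptide and DMSO controls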
miR122 inh = miR-122 Renilla sensor signal increase in Huh7, primary screen, miR-122 inhibitor project, cell-based, single point, plate reader; 340,000 tested, 0.3% active; activation (reporter increase), % at 12.5 µM; AID 602342, 2012; Huh7 miR-122 Renilla luciferase sensor, 48 h; neutral wells = 0, positive control = 100;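 active means mean replicate activation score at least 90 and every replicate individually at or above 90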;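 further: higher luciferase means less miR-122 activity so hits act as miR-122 inhibitors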
An asterisk follows results filed as active; / = not tested or not shown; [ ] = dose if it differs, or a comment.

SMILES	CAL PDZ FP-1	LANA DNA inh	Keap1-Nrf2 PPI	CAL PDZ FP-2	miR122 inh
O=C(Cc1cccc2ccccc12)Nc1cc(C(=O)O)cc(C(=O)O)c1	44*	-3	-1	-1	0
C[C@@H]1CN([C@@H](C)CO)C(=O)c2cc(NS(=O)(=O)c3ccc(F)cc3)ccc2O[C@@H](C)CCCCO[C@@H]1CN(C)C(=O)c1ccccc1	/	/	/	/	2[16.7 µM]
COc1ccc(NC(=O)Nc2cc(NC(=O)Nc3ccc(OC)cc3)c(C)nc2C)cc1	-2	2	-4	-1	/
CCOC(=O)CN1C(=O)c2ccccc2C1=O	51*	-2	2	1	7
O=C(C[C@H]1CC[C@H]2[C@@H](COC[C@@H](O)CN2C(=O)c2ccc(F)cc2)O1)Nc1nccs1	/	/	/	/	-5[16.7 µM]
COc1ccc(CN(C(=O)c2ccc(-c3ccccc3)[nH]2)C(C(=O)NCC2CCCO2)c2ccc(C)o2)cc1 (configuration not stated)	-7	2	4	-4	230*
COc1ccccc1Oc1nc2c(c(=O)n(Cc3ccccc3F)c(=O)n2C)n1C	75*	0	-6	-2	1
COC1=C/C(=C/c2c(N)n3nc(CC(=O)N4CCCC4)sc3nc2=O)C=CC1=O	-3	57	-5	-2	-1
COc1ccc(S(=O)(=O)N/N=C\c2ccc3c(c2)OCO3)c(OC)c1	-6	-2	-5	-3	37
COc1ccc(NC(=O)N(C)C[C@H]2OCCCC[C@H](C)Oc3ccc(NC(=O)Nc4c(C)noc4C)cc3C(=O)N([C@@H](C)CO)C[C@@H]2C)cc1	/	/	/	/	2[16.7 µM]
Clc1ccc(OCCCc2nc(-c3ccncc3)no2)c(Cl)c1	33*	2	4	/	-1
CCCC#Cc1ccc2c(c1)O[C@H](CN(C)C(=O)C1CC1)[C@@H](C)CN([C@@H](C)CO)S2(=O)=O	/	/	/	/	53[16.7 µM]
C/C(=N/NC(=O)c1ccncc1)c1cc2ccc(O)cc2oc1=O	0	75*	-76	0	/
CCC(=O)N1[C@H](CN(C)C(C)=O)[C@H](c2ccc(-c3cccc(F)c3)cc2)[C@@H]1CO	/	/	/	/	0[16.7 µM]
O=C(COC(=O)c1cc(=O)[nH]c2ccccc12)NC1CCCCC1	/	2	-6	-1	4
Cc1ccnc(NC(=O)c2ccc(Br)s2)c1	63*	-1	2	/	/
CCC(=O)n1nc(-c2ccc(OC)cc2)nc1NCc1cccs1	-3	2	-3	-2	/
COc1ccc(OC)c(NC(=O)N2CCCC(C(=O)c3ccccc3OC)C2)c1 (configuration not stated)	77*	0	-5	0	0
S=C(NCc1ccccc1)NNc1ccccc1	58*	0	-1	-1	/
Cc1ccc(C(C)C)cc1OCC(=O)Nc1nnc(C2CC2)s1	-6	-1	-5	0	3
CCOc1ccc(CSC2=NCCN2)cc1Cl	-3	1	3	-2	277*
Cc1ccc(S(=O)(=O)N(C)C[C@H]2Oc3ccc(N(C)C)cc3CC(=O)N([C@H](C)CO)C[C@@H]2C)cc1	/	/	/	/	3[16.7 µM]
COc1ccc(S(=O)(=O)N2CCCCN3[C@@H](CO)[C@H](c4ccc(C#CC(C)C)cc4)[C@@H]3C2)cc1	/	/	/	/	2[16.7 µM]
Cn1nc(C(=O)Oc2cc(=O)n(C)c3ccccc23)c2ccccc2c1=O	36*	0	1	1	/
CCOc1ccc2nc3cc(N=Nc4ccc(N)nc4N)ccc3c(N)c2c1	10	0	5	56*	-29
SMILES	CAL PDZ FP-1	LANA DNA inh	Keap1-Nrf2 PPI	CAL PDZ FP-2	miR122 inh
CCC(=O)N[C@H]1C=C[C@H](CC(=O)NCC2CCCCC2)O[C@H]1CO	/	/	/	/	-4[16.7 µM]
COc1ccccc1C(=O)NC(CCSC)C(=O)NC1CC1 (configuration not stated)	62*	-2	-1	-2	1
O=C(CN1C(=O)c2ccccc2C1=O)N1CCN(c2ccccc2)CC1	40*	1	1	-1	2
Cc1cc(C(=O)CSc2nnnn2C)c(C)n1CCc1ccc(F)cc1	39*	0	-4	-2	2
COc1ccccc1N1CCN(C2CCCN(C(=O)c3cc(C4CC4)on3)C2)CC1 (configuration not stated)	128*	-1	-7	1	-3
C[C@@H]1CN([C@@H](C)CO)C(=O)Cc2cc(NC(=O)Nc3ccc4c(c3)OCO4)ccc2O[C@H]1CN(C)Cc1ccc(-c2ccccc2)cc1	/	/	/	/	-10[16.7 µM]
Cc1ccc(CC(=O)N(Cc2ccccc2)c2ccccn2)cc1	-5	-1	-3	-3	118*
O=C(COC(=O)CNC(=O)c1ccccc1Cl)NC1CC1	39*	-1	-6	1	-8
Cc1cc(C(=O)Nc2cccc3c2O[C@@H](CN(C)CC2CCCCC2)[C@@H](C)CN([C@@H](C)CO)C3=O)n(C)n1	/	/	/	/	94*[16.7 µM]
COc1ccc(-n2nc(C(=O)NCC(=O)N(C)Cc3ccccc3)c3ccccc3c2=O)cc1	38*	2	3	-2	-8
CC(=O)Nc1ccc(NC(=O)COC(=O)c2c3c(nc4ccccc24)CCN(Cc2ccccc2)C3)cc1	-3	-1	-17	-4	/
COCc1[nH][nH]c(=O)c1C=Nc1ccccc1	1	1	-2	-3	1
CC1CC(C)CN(CCCNS(=O)(=O)c2ccc3c(c2)CCN3C(=O)C2CC2)C1 (configuration not stated)	120*	1	-2	-3	9
O=C(NC1CCCC1)[C@H]1[C@H](CO)[C@H]2Cn3c(cccc3=O)[C@@H]1N2CC1CCCC1	/	/	/	/	5[16.7 µM]
Cc1ccc(-c2ccc3c(c2)O[C@H](CN(C)Cc2ccc(F)cc2)[C@@H](C)CN([C@H](C)CO)S3(=O)=O)cc1	/	/	/	/	98*[16.7 µM]
Cc1ccc(S(=O)(=O)Nc2c(C)ccc3nsnc23)cc1	-1	-1	-4	-2	138*
Cc1nnc(SC(C)C#N)n1-c1ccccc1 (configuration not stated)	76*	0	-4	0	/
COCCCNC(=O)c1ccc2c(=O)n(Cc3ccc4c(c3)OCO4)c(=S)[nH]c2c1	-2	1	1	0	-3
NC(=O)c1ccc(-n2nnnc2SCC(=O)c2ccc(O)c(O)c2)cc1	-7	1	3	-1	129*
Cc1cc(C)nc(N(C#N)Cc2cccc([N+](=O)[O-])c2)n1	46*	0	1	-1	/
